Tests used:
Assay type in all cases: functional
[1] = test system: lizard; test: In vitro potency of compound to stimulate melanosome dispersion in lizard skin relative to alpha-MSH
How it was run: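 Isolated Anolis carolinensis lizard skins were scored in vitro for melanosome dispersion (darkening) across the entire dose-response range. Relative potency is the ratio of the α-MSH concentration giving 50% response to the peptide concentration giving 50% response.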

[2] = test system: Melanocyte-stimulating hormone receptor; test: In vitro potency of compound to stimulate melanosome dispersion in frog (Rana pipiens) skin relative to alpha-MSH
[3] = In vitro potency of compound to stimulate adenylate cyclase activity in melanoma cells relative to alpha-MSH
How it was run: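 Particulate membranes from Cloudman S-91 mouse melanoma tumors grown in DBA/2J mice were used as a cell-free system, 56 μg of protein per assay. Adenylate cyclase activity was measured as conversion of [α-³²P]ATP to [³²P]cAMP, with cAMP isolated by the Salomon method. Full dose-response curves were run in triplicate. Potency is relative to α-MSH: concentration of α-MSH at 50% response divided by that of the peptide.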

Compound	Potency [1]	Potency [2]	Potency [3]
Ac-YEHFRWG-NH2	0.0006	0.0002	0.001
CSCC[C@H](N)C(=O)N[C@@H](CCC(=O)O)C(=O)N[C@@H](Cc1c[nH]cn1)C(=O)N[C@@H](Cc1ccccc1)C(=O)N[C@@H](CCCN=C(N)N)C(=O)N[C@@H](Cc1c[nH]c2ccccc12)C(=O)NCC(=O)O	4e-05	1e-05	
CCCC[C@H](NC(C)=O)C(=O)N[C@@H](CCC(=O)O)C(=O)N[C@@H](Cc1c[nH]cn1)C(=O)N[C@@H](Cc1ccccc1)C(=O)N[C@@H](CCCN=C(N)N)C(=O)N[C@@H](Cc1c[nH]c2ccccc12)C(=O)NCC(N)=O	0.06	0.002	0.09
CSCC[C@H](NC(C)=O)C(=O)N[C@@H](CCC(=O)O)C(=O)N[C@@H](Cc1c[nH]cn1)C(=O)N[C@@H](Cc1ccccc1)C(=O)N[C@@H](CCCN=C(N)N)C(=O)N[C@@H](Cc1c[nH]c2ccccc12)C(=O)NCC(N)=O	0.004	0.0003	
CCCC[C@H](NC(C)=O)C(=O)N[C@@H](CCC(=O)O)C(=O)N[C@@H](Cc1c[nH]cn1)C(=O)N[C@H](Cc1ccccc1)C(=O)N[C@@H](CCCN=C(N)N)C(=O)N[C@@H](Cc1c[nH]c2ccccc12)C(=O)NCC(N)=O	10	0.02	7.7
